Assay outcomes deposited in PubChem by several laboratories.
This is a sample that favours compounds with a hit; in the whole collection about 3.7% have one here.
EP2 modulator: modulates human prostaglandin E2 receptor EP2 signaling; EP2-expressing cells, cAMP HTRF FRET, PGE2 co-stimulation; induction, % at 25 µM; 0.83% of 260,000 active; AID 940;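 active = compounds whose cAMP rise, as percent of the full-agonist control response, exceeds 60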;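 also: rat C6 glioma line stably carrying human EP2 under a CMV promoter; the protocol text gives 20 µM as final concentration; 100% = response of wells given 1 µM PGE2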
Target sequence (P43116 whole entry, looked up): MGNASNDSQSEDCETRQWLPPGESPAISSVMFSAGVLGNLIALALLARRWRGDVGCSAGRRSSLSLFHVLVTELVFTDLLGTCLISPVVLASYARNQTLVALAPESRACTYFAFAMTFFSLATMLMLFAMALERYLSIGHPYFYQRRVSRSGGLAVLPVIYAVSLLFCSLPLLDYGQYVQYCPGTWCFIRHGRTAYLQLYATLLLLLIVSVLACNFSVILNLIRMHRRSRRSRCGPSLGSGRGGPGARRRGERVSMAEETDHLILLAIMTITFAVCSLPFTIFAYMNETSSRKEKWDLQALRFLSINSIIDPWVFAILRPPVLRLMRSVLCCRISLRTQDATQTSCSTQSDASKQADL
EP2 antag: inhibitors of human EP2 prostaglandin E2 receptor. P43116. C6 glioma cells expressing human EP2, cAMP TR-FRET; cells stimulated with saturating PGE2. inhibition, % at 25 µM. 0.52% of 260,000 active. AID 1422;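 active = percent inhibition above 40 after rounding to a whole number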;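 also: rat C6 glioma host cells with rolipram phosphodiesterase inhibitor present; the protocol text gives 20 µM as final concentration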
CHO parental Ca: counter-screen: ATP calcium response change in parental CHO cells; inhibition, % at 5.6 µM; AID 463079; 0.63% of 330,000 active; parental CHO-K1, ATP-induced calcium, Fluo-8 fluorescence;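 active = inhibition above that plate's mean sample inhibition plus 3 SD, cut at about 26% in these data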;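 also: 0% = ATP-challenged DMSO wells and 100% = DMSO wells without ATP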
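Test system: untransfected parental CHO cell line. Compound: one dose, 5.6 µM nominal. Detection: intracellular calcium via Fluo-8 no-wash fluorescent dye. Measure: % inhibition. Benchmarks: ATP-challenged DMSO wells low, unchallenged DMSO wells high.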
GPR7 antag: human neuropeptides B/W receptor 1 antagonism; P48145; GPR7-expressing cells, fluorescence antagonist assay; inhibition, % at 4.4 µM; 1.1% of 290,000 active; AID 1861; in the data active = inhibition above about 16%, passing the limit was not always enough;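 also: cells stimulated with the agonist NPW; 0% = agonist with vehicle and 100% = vehicle without agonist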
Target sequence (P48145 whole entry, looked up): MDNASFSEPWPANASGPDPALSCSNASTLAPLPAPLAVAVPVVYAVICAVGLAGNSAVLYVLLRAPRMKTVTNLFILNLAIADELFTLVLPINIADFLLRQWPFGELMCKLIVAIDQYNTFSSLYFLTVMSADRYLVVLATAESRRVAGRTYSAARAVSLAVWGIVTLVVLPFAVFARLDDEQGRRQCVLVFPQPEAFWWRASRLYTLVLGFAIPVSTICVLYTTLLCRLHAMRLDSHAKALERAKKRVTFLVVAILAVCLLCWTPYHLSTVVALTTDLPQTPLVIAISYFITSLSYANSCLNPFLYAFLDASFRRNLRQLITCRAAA
OX1R antag-1: antagonists of human orexin 1 receptor; O43613; CHO/OX1R cells, Fluo-8 calcium fluorescence, orexin A; inhibition, % at 5 µM; 0.43% of 330,000 active; AID 434989;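 active = inhibition above its plate's threshold, mean inhibition of all tested compounds on the plate plus 3 SD, cut at about 37% in these data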;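 also: 0% = orexin A challenge wells and 100% = SB-334867-A antagonist wells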
OX1R antag-2: blocks the human orexin 1 receptor. 1.8% of 330,000 active. inhibition, % at 6.6 µM. AID 485270. OX1R-expressing cells, FRET antagonist read-out; in the data active = inhibition mostly above about 38%, no sharp cut-off; inactive = mostly below about 40%;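 also: 0% = agonist challenge alone and 100% = reference antagonist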
Numbers without * were called inactive; · = not tested or not shown.

SMILES	EP2 modulator	EP2 antag	CHO parental Ca	GPR7 antag	OX1R antag-1	OX1R antag-2
CC(=O)OCCN1C(=O)c2cccc3cc([N+](=O)[O-])cc(c23)C1=O	·	·	-14.4	·	-3.1	69.3*
c1ccc(-c2ccc(-c3ccc(C4=NCCN4)cc3)o2)cc1	-45.2	22.3	·	·	·	·
O=C(Cn1cnc2c(OCc3ccccc3)ncnc21)NCc1ccccn1	·	·	-7.0	·	-1.1	1.5
COc1cc(/C=C2\C(=N)N3N=C(S(C)(=O)=O)SC3=NC2=O)cc(OC)c1OCCOc1ccccc1C	·	·	-2.0	-8.3	-8.1	0.6
CCOc1ccc([C@@H]2CC=C(C(=O)O)[C@H](c3ccc(Cl)cc3)N2S(=O)(=O)c2ccc(C)cc2)cc1	·	·	-2.4	·	-4.7	35.0
O=C(CCCSc1ccccc1)Nc1ccc(Cl)c(S(=O)(=O)N2CCOCC2)c1	·	·	9.8	·	35.2	32.0*
Cc1ccc(-n2c(SCC(=O)N3CC(=O)Nc4ccccc43)nc3ccccc3c2=O)cc1C	17.3	2.8	9.4	8.7	15.2	72.3*
COc1ccc(CCN2CC(C(=O)NCc3cnn(C(C)C)c3)CCC2=O)cc1 (centres undefined)	·	·	-12.3	-0.9	-2.1	-0.1
C/C(=N\Nc1ccc([N+](=O)[O-])cc1)c1cc2ccccc2o1	-13.7	3.1	40.8*	-3.5	55.4*	55.4*
Cc1ccc(OCCCC(=O)Nc2ccc(Cl)c(S(=O)(=O)N3CCOCC3)c2)cc1	·	·	-7.9	·	22.6	1.8
Cc1cc2cc(OCC(=O)O)ccc2n1C	16.0	4.2	-1.6	-6.6	-6.9	58.9*
Cc1ccc(CNC(=O)C2CCC(CNc3c(N4CCC(C)CC4)c(=O)c3=O)CC2)cc1 (centres undefined)	10.5	12.2	5.0	-10.0	-26.5	5.3
COC(CNC(=O)c1ccc2nc3ccccc3c(=O)n2c1)OC	·	·	-8.9	0.8	-14.2	38.4*
COc1ccc(N2CCN(C(c3ccc(N(C)C)cc3)c3nnnn3C(C)(C)C)CC2)cc1 (centres undefined)	10.3	6.5	·	·	·	·
N=c1c(C(=O)NCc2ccco2)cc2c(=O)n3ccccc3nc2n1Cc1ccccc1	34.1	25.2	-17.9	-13.3	-6.1	63.3
Fc1cccc(-c2nc3cnccn3c2NC2CCCC2)c1	-73.2	·	·	·	·	·
CC1(c2ccccc2Br)NC(=O)N(CC(=O)N2CCc3ccccc3C2)C1=O (centres undefined)	·	·	-7.1	·	-27.1	1.8
Cc1ccc(NC(=O)CC(C)S(=O)(=O)c2ccc3c(c2)NC(=O)CO3)c(Cl)c1 (centres undefined)	·	·	-7.3	-12.8	-2.8	0.8
O=C(Cn1ccc2cc(S(=O)(=O)N3CCCC3)ccc21)NCCc1ccccc1	·	·	-4.0	-0.7	20.8	55.5*
O=C(Nc1ccccc1C(=O)NCCN1CCOCC1)c1cccc([N+](=O)[O-])c1	·	·	-25.2	-5.4	-22.2	32.0
COc1ccc(N2CCN(CC(O)c3c[nH]c4ccc(OC)cc34)CC2C)cc1 (centres undefined)	2.9	11.7	-19.4	-2.3	-16.3	14.7
Cn1c(=O)c2c(nc(NCc3ccccc3)n2Cc2ccc(F)cc2)n(C)c1=O	64.0*	13.0	·	15.1	·	·
CCNc1ccc2noc3c2c1C(=O)c1ccccc1-3	40.5	15.5	42.2*	-3.5	103.1*	122.9*
Cc1noc(C)c1COc1ccc(C(=O)OCc2nnc(-c3ccc(Cl)cc3)o2)cc1	-56.8	13.3	34.9*	12.1	54.0*	39.2
CC(=O)Nc1ncc(Cc2cc(Cl)ccc2Cl)s1	25.7	8.2	-6.8	13.1	-21.7	69.8*
SMILES	EP2 modulator	EP2 antag	CHO parental Ca	GPR7 antag	OX1R antag-1	OX1R antag-2
COc1ccc(/C=C/c2n[nH]c(=O)c(C#N)c2C)cc1	·	·	-23.7	-17.8	-25.3	43.0*
Cc1ccc(S(=O)(=O)NC(C)(C)CSc2nnc(Nc3ccccc3)s2)cc1	-21.9	14.6	53.0*	-0.6	49.5*	39.2
COC(=O)[C@H](Cc1ccccc1)N1C/C=C\COc2c(Cl)cc(Cl)cc2S1(=O)=O	·	·	-12.1	·	35.0	31.8*
O=C(N/N=C/C(Br)=C\c1ccccc1)c1cccs1	15.7	9.8	-9.9	-12.5	-6.5	39.6*
Cc1nc2ccccc2n1CC(=O)NC(C)C1CC2CCC1C2 (centres undefined)	-29.8	4.1	-12.3	4.5	-23.5	40.7
CC[C@H]1CN(C)[C@@H]2Cc3c([nH]c4ccccc34)C(=O)C[C@H]1[C@H]2C(=O)OC	-2.8	52.4*	·	·	·	·
COc1cc(/C=C/C(=O)OCc2c(C)noc2C)ccc1OC(F)F	-4.4	83.1*	-8.3	15.8	-34.3	7.1
COC(=O)c1c(NC(=O)CSc2nnc(Cn3nnc4ccccc43)n2C)sc(C)c1C	11.9	3.7	-31.6	-13.4	-32.0	13.7
C=CCN(CC=C)Cc1c(O)ccc2c1oc(=O)c1ccccc12	·	41.4*	-2.6	-8.1	-18.4	18.7
CCS(=O)(=O)N1CCC(c2[nH]ncc2-c2cc(C)no2)CC1	-35.1	·	·	·	·	·
O=C(N/N=C/C=C\c1cccc([N+](=O)[O-])c1)c1cccnc1	-32.3	9.2	-4.3	-7.0	-20.4	35.5*
CCCCNc1c(-c2ccc(OC)c(Sc3ccc(OC)cc3)c2)nc2cnccn12	·	·	-26.8	·	0.2	14.2
COC(=O)[C@]1(C)N[C@H](c2ccc(-c3ccc(Cl)c(Cl)c3)c(OC)c2)[C@@H]2C(=O)N(C)C(=O)[C@@H]21	·	·	-18.0	·	-22.1	16.4
CCOC(=O)C(CCCOc1ccccc1)C(=O)OCC	-8.2	6.1	-8.9	-2.7	-7.5	-0.6
CCCCn1c(N)c(N(Cc2ccccc2OC)C(=O)c2ccc([N+](=O)[O-])s2)c(=O)[nH]c1=O	·	·	-17.4	·	-23.2	50.0*
O=C(CSc1nnnn1-c1ccccc1)Nc1ccc(Cl)cn1	-9.4	8.0	43.9*	-3.8	-0.2	11.1
O=C(N/N=C/C=C/c1ccccc1[N+](=O)[O-])c1cccnc1	-21.6	3.1	-0.7	-11.7	-12.6	46.9*
CCC(C)(C)n1nnnc1C(C(C)C)N(Cc1ccco1)Cc1cc2cc3c(cc2[nH]c1=O)OCO3 (centres undefined)	55.8	7.9	-10.3	-5.8	-16.0	19.3
Nc1ccccc1SC1CC(=O)N(c2ccc(Cl)c(Cl)c2)C1=O (centres undefined)	-40.4	13.9	34.3*	-6.4	24.1	6.8
Cc1ccccc1C(=O)c1cccn1CC(=O)NC1CCCC(C)C1C (centres undefined)	·	·	4.1	-4.6	28.3	39.5*
O=C(c1ccco1)N1c2ccccc2Sc2ccccc21	-2.2	44.1*	-18.6	-2.8	-23.5	50.6
C=CCn1c2cc(C)sc2c2cnn(Cc3ccccc3F)c(=O)c21	63.4*	·	·	·	·	·
O=S(=O)(c1ccccc1Cl)N1CCC2(CC1)Nc1ccccc1-n1cccc12	-91.5	·	·	·	·	·
CSc1nc(Oc2ccc(Cl)cc2)c2sccc2n1	63.6*	11.3	-27.7	-5.8	-35.4	4.2
